Measurements published in ChEMBL document CHEMBL1153096, “Properly substituted 1,4-dioxane nucleus favours the selective M3 muscarinic receptor activation” (Bioorg Med Chem, 2009).
The source made the active and inactive calls. No cut-off for these calls is given here.

How the values were obtained:
Cavia porcellus [1] = organism: Cavia porcellus; assay: Intrinsic activity at muscarinic M2 receptor in guinea pig atrium assessed as inhibition of electrically-stimulated muscle contraction relative to bathanecol; format: tissue-based; details: Cardiac atrium
[2] = (§1) Agonist activity at muscarinic M1 receptor in New Zealand White rabbit vas deferens assessed as inhibition of electrically-stimulated muscle contraction; format: functional, Oryctolagus cuniculus
Procedure, shortened: (§2)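 Prostatic portion of male-free-listed New Zealand white rabbit (3.0-3.5 kg, fasted 24 h) vas deferens in modified Krebs, 31 °C, 95% O2-5% CO2; 45 min stabilisation, field stimulation 2 Hz, 5 ms, 5 V; isometric recording. Cumulative concentration-response curves; pD2 by linear regression; intrinsic activity as fraction of McN-A-343 maximum; means ± SEM of four to six experiments.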

Oryctolagus cuniculus [3] = organism: Oryctolagus cuniculus; assay: Intrinsic activity at muscarinic M1 receptor in New Zealand White rabbit vas deferens assessed as inhibition of electrically-stimulated muscle contraction relative to McN-A-343; format: tissue-based; procedure, shortened: as §2
[4] = target: T1, Muscarinic acetylcholine receptor M5 (Homo sapiens, UniProt P08912); assay: Displacement of [3H]NMS from human muscarinic M5 receptor expressed in CHO cells by microplate scintillation counting; format: cell-based
T1 sequence (P08912 whole entry): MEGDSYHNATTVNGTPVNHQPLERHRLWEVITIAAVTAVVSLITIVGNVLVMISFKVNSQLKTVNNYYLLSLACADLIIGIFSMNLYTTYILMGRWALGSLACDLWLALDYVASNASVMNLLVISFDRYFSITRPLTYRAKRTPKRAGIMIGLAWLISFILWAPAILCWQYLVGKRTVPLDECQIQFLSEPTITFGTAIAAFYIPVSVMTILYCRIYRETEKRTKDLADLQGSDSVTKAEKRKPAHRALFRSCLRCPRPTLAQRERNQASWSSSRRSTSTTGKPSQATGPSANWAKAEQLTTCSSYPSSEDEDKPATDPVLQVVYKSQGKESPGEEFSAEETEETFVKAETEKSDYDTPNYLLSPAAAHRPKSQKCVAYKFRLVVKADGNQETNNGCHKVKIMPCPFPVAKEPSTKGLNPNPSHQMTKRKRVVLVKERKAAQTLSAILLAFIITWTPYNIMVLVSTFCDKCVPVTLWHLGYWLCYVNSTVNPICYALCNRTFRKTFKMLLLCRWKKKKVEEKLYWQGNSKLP

Cavia porcellus [5] = organism: Cavia porcellus; assay: Intrinsic activity at muscarinic M4 receptor in guinea pig lung assessed as inhibition of electrically-stimulated muscle contraction relative to bathanecol
Procedure, shortened: (§3)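 Male guinea pig peripheral lung strips (15 × 2 × 2 mm) from lower lobe, 0.3 g resting tension, 37 °C, Krebs-Henseleit with carbogen; 45 min equilibration, isometric contractions. Cumulative agonist concentration-response curves; pD2 by linear regression; intrinsic activity relative to bethanechol maximum; means ± SEM of four to six experiments.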

[6] = target: T2, Muscarinic acetylcholine receptor M4 (Homo sapiens, UniProt P08173); assay: Displacement of [3H]NMS from human muscarinic M4 receptor expressed in CHO cells by microplate scintillation counting; format: cell-based
T2 sequence (P08173 whole entry): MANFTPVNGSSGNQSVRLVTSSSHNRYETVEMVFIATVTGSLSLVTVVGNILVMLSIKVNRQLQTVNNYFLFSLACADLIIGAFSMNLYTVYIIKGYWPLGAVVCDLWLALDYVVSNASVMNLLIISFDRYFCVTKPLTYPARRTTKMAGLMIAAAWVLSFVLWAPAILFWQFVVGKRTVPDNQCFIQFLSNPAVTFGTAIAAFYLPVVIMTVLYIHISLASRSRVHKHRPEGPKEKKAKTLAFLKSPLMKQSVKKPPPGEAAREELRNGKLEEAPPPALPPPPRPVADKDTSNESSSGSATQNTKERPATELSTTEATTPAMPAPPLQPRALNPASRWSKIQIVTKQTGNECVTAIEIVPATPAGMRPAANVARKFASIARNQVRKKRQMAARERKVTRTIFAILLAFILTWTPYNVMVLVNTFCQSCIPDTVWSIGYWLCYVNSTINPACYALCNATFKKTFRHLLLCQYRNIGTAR

[7] = target: Muscarinic acetylcholine receptor M3 (Cavia porcellus) (UniProt Q8VH26); assay: Agonist activity at muscarinic M3 receptor in guinea pig ileum assessed as inhibition of electrically-stimulated muscle contraction; format: functional, tissue-based
Procedure, shortened: as §3, with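 “(250-350 g, fasted 24 h) ileal segments 2-3 cm, 1.0” for “peripheral lung strips (15 × 2 × 2 mm) from lower lobe, 0.3”, “g” for “g resting”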

[8] = target: T3, Muscarinic acetylcholine receptor M2 (Homo sapiens, UniProt P08172); assay: Displacement of [3H]NMS from human muscarinic M2 receptor expressed in CHO cells by microplate scintillation counting; format: cell-based
T3 sequence (P08172 whole entry): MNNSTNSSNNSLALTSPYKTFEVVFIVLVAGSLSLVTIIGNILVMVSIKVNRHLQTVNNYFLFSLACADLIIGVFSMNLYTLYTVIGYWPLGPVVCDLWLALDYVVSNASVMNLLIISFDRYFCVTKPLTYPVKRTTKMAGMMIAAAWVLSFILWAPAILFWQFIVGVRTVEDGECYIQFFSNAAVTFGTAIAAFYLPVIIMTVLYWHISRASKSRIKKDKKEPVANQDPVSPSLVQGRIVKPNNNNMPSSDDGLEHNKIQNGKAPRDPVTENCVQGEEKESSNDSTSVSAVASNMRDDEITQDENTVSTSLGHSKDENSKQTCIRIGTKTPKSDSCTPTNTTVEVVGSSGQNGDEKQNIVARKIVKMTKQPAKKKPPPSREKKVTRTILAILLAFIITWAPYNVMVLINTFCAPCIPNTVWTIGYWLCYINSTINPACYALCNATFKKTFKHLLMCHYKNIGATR

Oryctolagus cuniculus [9] = organism: Oryctolagus cuniculus; assay: as §1; format: functional; procedure, shortened: as §2
Oryctolagus cuniculus [10] = organism: Oryctolagus cuniculus; assay: Antagonist activity at muscarinic M1 receptor in New Zealand White rabbit vas deferens assessed as effect on muscle contraction up to 30 uM; format: functional, tissue-based
[11] = Agonist activity at muscarinic M2 receptor in guinea pig atrium assessed as inhibition of electrically-stimulated muscle contraction; format: functional, Cavia porcellus, Cardiac atrium
[12] = target: Muscarinic acetylcholine receptor M3 (Homo sapiens, UniProt P20309); assay: Displacement of [3H]NMS from human muscarinic M3 receptor expressed in CHO cells by microplate scintillation counting; format: cell-based
[13] = target: Muscarinic acetylcholine receptor M3 (Cavia porcellus) (UniProt Q8VH26); assay: Intrinsic activity at muscarinic M3 receptor in guinea pig ileum assessed as inhibition of electrically-stimulated muscle contraction relative to bathanecol; format: tissue-based
Procedure, shortened: as §3, with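 “(250-350 g, fasted 24 h) ileal segments 2-3 cm, 1.0” for “peripheral lung strips (15 × 2 × 2 mm) from lower lobe, 0.3”, “g” for “g resting”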

[14] = target: T4, Muscarinic acetylcholine receptor M1 (Homo sapiens, UniProt P11229); assay: Displacement of [3H]NMS from human muscarinic M1 receptor expressed in CHO cells by microplate scintillation counting; format: cell-based
T4 sequence (P11229 whole entry): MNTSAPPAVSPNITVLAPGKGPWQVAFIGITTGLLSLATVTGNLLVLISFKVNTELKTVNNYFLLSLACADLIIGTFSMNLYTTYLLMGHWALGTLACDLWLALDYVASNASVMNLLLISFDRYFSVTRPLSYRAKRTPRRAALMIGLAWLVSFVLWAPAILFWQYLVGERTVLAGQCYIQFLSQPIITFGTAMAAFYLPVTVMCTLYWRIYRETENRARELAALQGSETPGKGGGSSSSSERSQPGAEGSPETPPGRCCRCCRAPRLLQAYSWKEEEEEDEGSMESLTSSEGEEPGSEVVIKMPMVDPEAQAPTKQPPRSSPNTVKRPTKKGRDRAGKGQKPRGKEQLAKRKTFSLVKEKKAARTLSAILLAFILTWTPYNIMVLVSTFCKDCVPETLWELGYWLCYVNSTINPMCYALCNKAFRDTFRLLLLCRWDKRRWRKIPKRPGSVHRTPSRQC

Cavia porcellus [15] = organism: Cavia porcellus; assay: Antagonist activity at muscarinic M4 receptor in guinea pig lung assessed as effect on muscle contraction up to 10 uM; format: functional
[16] = Agonist activity at muscarinic M4 receptor in guinea pig lung assessed as inhibition of electrically-stimulated muscle contraction; format: functional, Cavia porcellus
Cavia porcellus [17] = organism: Cavia porcellus; assay: Antagonist activity at muscarinic M2 receptor in guinea pig atrium assessed as effect on muscle contraction up to 10 uM; format: functional, tissue-based; details: Cardiac atrium
Oryctolagus cuniculus [18] = organism: Oryctolagus cuniculus; details: New Zealand White, Vas deferens
Cavia porcellus [19] = organism: Cavia porcellus; assay: Selectivity ratio of pD2 for guinea pig muscarinic M4 receptor to pD2 for guinea pig muscarinic M3 receptor
Cavia porcellus [20] = organism: Cavia porcellus; assay: Selectivity ratio of pD2 for guinea pig muscarinic M3 receptor to pD2 for guinea pig muscarinic M2 receptor
[21] = target: Muscarinic acetylcholine receptor M3 (Cavia porcellus) (UniProt Q8VH26); details: Ileum
Cavia porcellus [22] = organism: Cavia porcellus; details: Cardiac atrium

Sequence of Muscarinic acetylcholine receptor M3 (P20309 whole entry): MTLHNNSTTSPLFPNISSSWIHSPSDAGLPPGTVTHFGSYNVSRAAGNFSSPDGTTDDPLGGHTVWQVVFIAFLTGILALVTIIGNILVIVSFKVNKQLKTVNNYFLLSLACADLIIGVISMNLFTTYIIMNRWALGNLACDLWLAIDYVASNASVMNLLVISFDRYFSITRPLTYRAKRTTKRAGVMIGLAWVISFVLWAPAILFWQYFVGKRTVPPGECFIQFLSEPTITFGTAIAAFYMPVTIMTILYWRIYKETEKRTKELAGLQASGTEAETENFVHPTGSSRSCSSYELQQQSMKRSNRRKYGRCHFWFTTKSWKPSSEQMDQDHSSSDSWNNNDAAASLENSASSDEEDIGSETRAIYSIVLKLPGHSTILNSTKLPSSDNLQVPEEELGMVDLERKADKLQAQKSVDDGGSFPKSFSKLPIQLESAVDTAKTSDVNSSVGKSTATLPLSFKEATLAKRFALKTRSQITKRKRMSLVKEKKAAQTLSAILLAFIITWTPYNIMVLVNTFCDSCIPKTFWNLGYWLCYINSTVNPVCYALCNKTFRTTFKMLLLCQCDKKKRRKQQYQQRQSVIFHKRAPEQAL
Sequence of Muscarinic acetylcholine receptor M3 (Cavia porcellus) (Q8VH26 1-587): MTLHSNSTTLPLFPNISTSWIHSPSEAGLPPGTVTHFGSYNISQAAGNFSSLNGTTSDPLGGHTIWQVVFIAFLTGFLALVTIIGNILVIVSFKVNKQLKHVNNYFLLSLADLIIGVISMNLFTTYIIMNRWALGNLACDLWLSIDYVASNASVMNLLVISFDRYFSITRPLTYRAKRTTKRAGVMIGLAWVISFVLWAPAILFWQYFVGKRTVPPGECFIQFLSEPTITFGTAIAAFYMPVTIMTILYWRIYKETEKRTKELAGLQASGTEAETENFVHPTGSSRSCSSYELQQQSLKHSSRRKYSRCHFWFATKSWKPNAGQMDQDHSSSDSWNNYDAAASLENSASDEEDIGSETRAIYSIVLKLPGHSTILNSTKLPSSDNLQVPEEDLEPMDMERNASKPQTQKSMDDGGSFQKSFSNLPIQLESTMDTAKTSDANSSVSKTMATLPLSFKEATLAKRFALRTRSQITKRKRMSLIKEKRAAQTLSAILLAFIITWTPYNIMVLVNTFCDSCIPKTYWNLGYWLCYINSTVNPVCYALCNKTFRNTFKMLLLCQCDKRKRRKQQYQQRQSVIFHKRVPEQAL

SMILES | Intrinsic activity (Cavia porcellus [1]) | Ki [4] | Intrinsic activity (Cavia porcellus [5]) | Ki [6] | pD2 [7] | Ki [8] | pD2 (Oryctolagus cuniculus [9]) | pKb (Oryctolagus cuniculus [10]) | pD2 [11] | Ki [12] | Intrinsic activity [13] | Ki [14] | pD2 [16] | other results
C[C@@H]1COC[C@@H](C[N+](C)(C)C)O1.[I-] | 1 | 67.6 µM | 1 | 87.1 µM | 6.02 | 4.9 µM | – | – | – | – | – | – | – | pD2 [2]: 5.08; Intrinsic activity (Oryctolagus cuniculus [3]): 1
CC1(C)OC[C@@H](C[N+](C)(C)C)OC1(C)C.[I-] | 0.71 | 66.1 µM | – | 53.7 µM | 5.09 | 46.8 µM | inactive | inactive | 5.12 | 40.7 µM | 0.93 | > 100 µM | – | pKb (Cavia porcellus [15]): inactive
CC1(C)CO[C@H](C[N+](C)(C)C)CO1.[I-] | – | > 100 µM | 0.22 | > 100 µM | 4.91 | 95.5 µM | inactive | inactive | – | 77.6 µM | 0.68 | > 100 µM | 4.85 | pKb (Cavia porcellus [17]): inactive
C[N+](C)(C)CC#CCOC(=O)Nc1cccc(Cl)c1.[Cl-] | – | – | – | – | – | – | – | – | – | – | – | – | – | pD2 [2]: 6.4
C[C@H]1COC[C@@H](C[N+](C)(C)C)O1.[I-] (relative stereo) | 1 | 7.76 µM | – | 11.5 µM | 7.34 | 1.58 µM | – | – | – | – | – | – | – | pD2 [2]: 5.65; Intrinsic activity (Oryctolagus cuniculus [3]): 1
C[C@H]1CO[C@H](C[N+](C)(C)C)CO1.[I-] (relative stereo) | 0.95 | 63.1 µM | 0.57 | > 100 µM | – | 17.4 µM | inactive | – | – | 44.7 µM | 1 | > 100 µM | 5.08 | pKb (Oryctolagus cuniculus [18]): inactive
C[C@@H]1OC[C@@H](C[N+](C)(C)C)OC1(C)C.[I-] (relative stereo) | 0.46 | 16.6 µM | – | 30.2 µM | 5.7 | 33.9 µM | – | – | 4.99 | 10.5 µM | 0.66 | 38 µM | – | pKb (Cavia porcellus [15]): inactive
C[C@@H]1OC[C@@H](C[N+](C)(C)C)O[C@@H]1C.[I-] (relative stereo) | 0.27 | > 100 µM | – | > 100 µM | 4.91 | 89.1 µM | inactive | inactive | 5.04 | > 100 µM | 0.85 | > 100 µM | – | pKb (Cavia porcellus [15]): inactive
C[C@H]1OC[C@@H](C[N+](C)(C)C)O[C@@H]1C.[I-] (relative stereo) | 0.89 | > 100 µM | 0.65 | > 100 µM | 6.7 | 16.6 µM | – | – | 5.01 | > 100 µM | 1.18 | > 100 µM | 4.59 | Selectivity ratio (Cavia porcellus [19]): 141; Selectivity ratio (Cavia porcellus [20]): 49
C[C@@H]1CO[C@H](C[N+](C)(C)C)CO1.[I-] (relative stereo) | 1 | 93.3 µM | 0.55 | 93.3 µM | – | 11.2 µM | inactive | – | – | 66.1 µM | 1 | > 100 µM | – | pKb (Oryctolagus cuniculus [18]): inactive
C[C@H]1O[C@H](C[N+](C)(C)C)COC1(C)C (relative stereo) | – | 83.2 µM | – | 87.1 µM | inactive | 72.4 µM | inactive | inactive | – | 46.8 µM | – | 95.5 µM | – | pKb [21]: inactive; pKb (Cavia porcellus [22]): inactive; pKb (Cavia porcellus [17]): inactive; pKb (Cavia porcellus [15]): inactive
C[C@@H]1OC[C@@H](C[N+](C)(C)C)O[C@H]1C.[I-] (relative stereo) | 0.8 | 15.5 µM | 0.35 | 30.9 µM | 6.95 | 13.8 µM | inactive | inactive | 4.93 | 11 µM | 0.88 | 24.5 µM | 5.08 | Selectivity ratio (Cavia porcellus [19]): 74; Selectivity ratio (Cavia porcellus [20]): 105
C[C@@H]1O[C@H](C[N+](C)(C)C)CO[C@@H]1C.[I-] (relative stereo) | 0.91 | 97.7 µM | 0.5 | > 100 µM | 5.27 | 20 µM | – | – | 5.18 | > 100 µM | 1 | > 100 µM | 5 | –
CC(C[N+](C)(C)C)OC(N)=O.[Cl-] (configuration not stated) [BETHANECHOL CHLORIDE] | – | – | – | – | 6.16 | – | – | – | 5.88 | – | – | – | 5.01 | –
